Data as given in ChEMBL document CHEMBL1125434, “Preparation and in vitro and in vivo evaluation of quinolones with selective activity against gram-positive organisms” (1992).
Converted amounts (≈) assume the structure as drawn.

What was measured:
Type in all cases: functional
Acinetobacter = experiment: In vitro minimum inhibitory concentration against Acinetobacter CMX 669 using brain-heart infusion agar
Summary of the method: (§1)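 Overnight cultures were grown in BHI broth at 36 °C. Twofold dilutions of a 2000 µg/mL stock were made in BHI agar, giving 200–0.005 µg/mL. Plates received about 10^4 organisms and were incubated for 18 h at 36 °C. MIC was the lowest concentration with no visible growth on the plate.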

Enterococcus faecium = experiment: In vitro minimum inhibitory concentration against Enterococcus faecium ATCC 8043 using brain-heart infusion agar; summary of the method: as §1
Escherichia coli = experiment: In vitro minimum inhibitory concentration against Escherichia coli Juhl using brain-heart infusion agar; summary of the method: as §1
Klebsiella aerogenes = experiment: In vitro minimum inhibitory concentration against Enterobacter aerogenes ATCC 13048 using brain-heart infusion agar; summary of the method: as §1
Klebsiella pneumoniae = experiment: In vitro minimum inhibitory concentration against Klebsiella pneumoniae 8045 using brain-heart infusion agar; summary of the method: as §1
Pseudomonas aeruginosa [1] = experiment: In vitro minimum inhibitory concentration against Pseudomonas aeruginosa K799 / WT using brain-heart infusion agar; summary of the method: as §1
Pseudomonas aeruginosa [2] = experiment: In vitro minimum inhibitory concentration against Pseudomonas aeruginosa A5007 using brain-heart infusion agar; summary of the method: as §1
Staphylococcus aureus [3] = experiment: In vitro minimum inhibitory concentrationp against Staphylococcus aureus ATCC 6538P using brain-heart infusion agar; summary of the method: as §1
Staphylococcus aureus [4] = experiment: In vitro minimum inhibitory concentration against Staphylococcus aureus A 5177 using brain-heart infusion agar; summary of the method: as §1
Staphylococcus aureus [5] = experiment: In vitro minimum inhibitory concentration against Staphylococcus aureus CMX 553 using brain-heart infusion agar; summary of the method: as §1
[6] = system: Staphylococcus epidermidis; experiment: In vitro minimum inhibitory concentration against Staphylococcus epidermidis 3159 using brain-heart infusion agar; summary of the method: as §1
Streptococcus equinus = experiment: In vitro minimum inhibitory concentration against Streptococcus bovis A5169 using brain-heart infusion agar; summary of the method: as §1
Streptococcus agalactiae = experiment: In vitro minimum inhibitory concentration against Streptococcus agalactiae CMX 508 using brain-heart infusion agar; summary of the method: as §1
Streptococcus pyogenes = experiment: In vitro minimum inhibitory concentration against Streptococcus pyogenes 930 using brain-heart infusion agar; summary of the method: as §1

Structure (SMILES): NC1CCN(c2cc3c(cc2F)c(=O)c(C(=O)O)cn3-c2ccc(F)cc2F)CC1
- MIC (Acinetobacter): 0.78 µg/mL (≈ 1.87 µM)
- MIC (Enterococcus faecium): 0.78 µg/mL (≈ 1.87 µM)
- MIC (Escherichia coli): 0.1 µg/mL (≈ 0.24 µM)
- MIC (Klebsiella aerogenes): 0.39 µg/mL (≈ 0.934 µM)
- MIC (Klebsiella pneumoniae): 0.1 µg/mL (≈ 0.24 µM)
- MIC (Pseudomonas aeruginosa [1]): 0.78 µg/mL (≈ 1.87 µM)
- MIC (Pseudomonas aeruginosa [2]): 0.78 µg/mL (≈ 1.87 µM)
- MIC (Staphylococcus aureus [3]): 0.1 µg/mL (≈ 0.24 µM)
- MIC (Staphylococcus aureus [4]): 0.39 µg/mL (≈ 0.934 µM)
- MIC (Staphylococcus aureus [5]): 0.39 µg/mL (≈ 0.934 µM)
- MIC [6]: 0.39 µg/mL (≈ 0.934 µM)
- MIC (Streptococcus equinus): 1.56 µg/mL (≈ 3.74 µM)
- MIC (Streptococcus agalactiae): 0.78 µg/mL (≈ 1.87 µM)
- MIC (Streptococcus pyogenes): 0.39 µg/mL (≈ 0.934 µM)
